In ChEMBL document CHEMBL4811287, “Discovery of dronedarone and its analogues as NLRP3 inflammasome inhibitors with potent anti-inflammation activity” (Bioorg Med Chem Lett, 2021):
Calls of active or inactive are those of the source. The calls are words filed in the database; no cut-off is given here.

Columns and labels:
[1] = target: NACHT, LRR and PYD domains-containing protein 3 (Mus musculus, UniProt Q8R4B8); assay: (§1) Inhibition of NLRP3 inflammasome in LPS-primed mouse J774.A1 cells assessed as reduction in IL-1beta secretion preincubated with compound for 1 hr followed by nigericin stimulation for 1 hr by ELISA; type: cell-based
In short: (§2)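 J774A.1 murine macrophages primed with LPS, exposed to compound at indicated doses for 1 h, then stimulated with nigericin for another 1 h; IL-1β released into supernatant measured by ELISA.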

[2] = target: NACHT, LRR and PYD domains-containing protein 3 (Mus musculus) (UniProt Q8R4B8); assay: Inhibition of NLRP3 inflammasome in LPS/nigericin-stimulated mouse J774.A1 cells assessed as effect on ASC expression level in cell lysates by Western blot analysis; type: subcellular
In short: (§3)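 LPS-primed J774A.1 cells treated with compound, then nigericin-activated; NLRP3-related proteins analysed by Western blot in cell supernatant (caspase-1 p20, IL-1β) and cell lysate.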

[3] = tested on: J774.A1; assay: Effect on NLRP3 expression in LPS/nigericin-stimulated mouse J774.A1 cell lysates by western blot analysis; type: functional, subcellular; in short: as §3
[4] = target: NACHT, LRR and PYD domains-containing protein 3 (Mus musculus) (UniProt Q8R4B8); assay: Inhibition of NLRP3 inflammasome in LPS/nigericin-stimulated mouse J774.A1 cells assessed as effect on pro-caspase-1 expression level in cell lysates by Western blot analysis; type: subcellular; in short: as §3
[5] = target: NACHT, LRR and PYD domains-containing protein 3 (Mus musculus) (UniProt Q8R4B8); assay: as §1; type: cell-based; conditions: time 2.0 hrs; in short: as §2
[6] = target: NACHT, LRR and PYD domains-containing protein 3 (Mus musculus) (UniProt Q8R4B8); assay: Inhibition of NLRP3 inflammasome in LPS/nigericin-stimulated mouse J774.A1 cells assessed as effect on pro-IL-1beta expression level in cell lysates by Western blot analysis; type: subcellular; in short: as §3
[7] = target: NACHT, LRR and PYD domains-containing protein 3 (Mus musculus) (UniProt Q8R4B8); assay: Inhibition of NLRP3 inflammasome in LPS/nigericin-stimulated mouse J774.A1 cells assessed as reduction in caspase 1 p20 level in cell supernatants by Western blot analysis; conditions: dose 1-20 µM; in short: as §3
[8] = target: NACHT, LRR and PYD domains-containing protein 3 (Mus musculus) (UniProt Q8R4B8); assay: Inhibition of NLRP3 inflammasome in LPS/nigericin-stimulated mouse J774.A1 cells assessed as reduction in IL-1beta level in cell supernatant by Western blot analysis; conditions: dose 1-20 µM; in short: as §3
[9] = tested on: Mus musculus; assay: Antiinflammatory activity against LPS-induced sepsis C57BL/6 mouse model assessed as decrease in serum IL-1beta level at 100 mg/kg, ip administered as single dose prior to LPS challenge by ELISA; type: functional; conditions: C57BL/6, ip
In short: (§4)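 C57BL/6 mice given 100 mg/kg ahead of intraperitoneal LPS injection. Serum and peritoneal lavage fluid collected and cytokines (IL-1β, IL-6, TNF-α) quantified by ELISA. n = 5 per group, means ± SEM, compared against LPS-only group.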

[10] = tested on: Mus musculus; assay: Antiinflammatory activity against LPS-induced sepsis C57BL/6 mouse model assessed as decrease in peritoneal fluid IL-1beta level at 100 mg/kg, ip administered as single dose prior to LPS challenge by ELISA; type: functional; conditions: C57BL/6, ip; in short: as §4
[11] = tested on: Mus musculus; assay: Antiinflammatory activity against LPS-induced sepsis C57BL/6 mouse model assessed as decrease in serum IL-6 level at 100 mg/kg, ip administered as single dose prior to LPS challenge by ELISA; type: functional; conditions: C57BL/6, ip; in short: as §4
[12] = tested on: Mus musculus; assay: Antiinflammatory activity against LPS-induced sepsis C57BL/6 mouse model assessed as decrease in peritoneal fluid IL-6 level at 100 mg/kg, ip administered as single dose prior to LPS challenge by ELISA; type: functional; conditions: C57BL/6, ip; in short: as §4
[13] = tested on: Mus musculus; assay: Antiinflammatory activity against LPS-induced sepsis C57BL/6 mouse model assessed as decrease in serum TNF-alpha level at 100 mg/kg, ip administered as single dose prior to LPS challenge by ELISA; type: functional; conditions: C57BL/6, ip; in short: as §4
[14] = tested on: Mus musculus; assay: Antiinflammatory activity against LPS-induced sepsis C57BL/6 mouse model assessed as decrease in peritoneal fluid TNF-alpha level at 100 mg/kg, ip administered as single dose prior to LPS challenge by ELISA; type: functional, organism-based; in short: as §4
[15] = Inhibition of K+ channel in LPS-primed mouse bone marrow derived macrophages assessed as inhibition of NLRP3 inflammasome activation-mediated IL-1beta release; type: tissue-based; conditions: BMDM
[16] = Inhibition of Cl- channel in human monocytes assessed as inhibition of ATP-induced NLRP3 inflammasome-activation mediated IL-1beta release; type: cell-based; conditions: Monocyte
[17] = tested on: Microglia; assay: Inhibition of Ca2+ channel in mouse microglial cells assessed as inhibition of Abeta-stimulated NLRP3 inflammasome activation-mediated IL-1beta release at 36 nM by ELISA; type: cell-based
[18] = Inhibition of ATP-sensitive K+ channel in LPS-activated human monocytes assessed as inhibition of NLRP3 inflammasome activation-mediated IL-1beta release; type: cell-based; conditions: Monocyte

Sequence of NACHT, LRR and PYD domains-containing protein 3 (Q8R4B8 whole entry, the tested form may be a part): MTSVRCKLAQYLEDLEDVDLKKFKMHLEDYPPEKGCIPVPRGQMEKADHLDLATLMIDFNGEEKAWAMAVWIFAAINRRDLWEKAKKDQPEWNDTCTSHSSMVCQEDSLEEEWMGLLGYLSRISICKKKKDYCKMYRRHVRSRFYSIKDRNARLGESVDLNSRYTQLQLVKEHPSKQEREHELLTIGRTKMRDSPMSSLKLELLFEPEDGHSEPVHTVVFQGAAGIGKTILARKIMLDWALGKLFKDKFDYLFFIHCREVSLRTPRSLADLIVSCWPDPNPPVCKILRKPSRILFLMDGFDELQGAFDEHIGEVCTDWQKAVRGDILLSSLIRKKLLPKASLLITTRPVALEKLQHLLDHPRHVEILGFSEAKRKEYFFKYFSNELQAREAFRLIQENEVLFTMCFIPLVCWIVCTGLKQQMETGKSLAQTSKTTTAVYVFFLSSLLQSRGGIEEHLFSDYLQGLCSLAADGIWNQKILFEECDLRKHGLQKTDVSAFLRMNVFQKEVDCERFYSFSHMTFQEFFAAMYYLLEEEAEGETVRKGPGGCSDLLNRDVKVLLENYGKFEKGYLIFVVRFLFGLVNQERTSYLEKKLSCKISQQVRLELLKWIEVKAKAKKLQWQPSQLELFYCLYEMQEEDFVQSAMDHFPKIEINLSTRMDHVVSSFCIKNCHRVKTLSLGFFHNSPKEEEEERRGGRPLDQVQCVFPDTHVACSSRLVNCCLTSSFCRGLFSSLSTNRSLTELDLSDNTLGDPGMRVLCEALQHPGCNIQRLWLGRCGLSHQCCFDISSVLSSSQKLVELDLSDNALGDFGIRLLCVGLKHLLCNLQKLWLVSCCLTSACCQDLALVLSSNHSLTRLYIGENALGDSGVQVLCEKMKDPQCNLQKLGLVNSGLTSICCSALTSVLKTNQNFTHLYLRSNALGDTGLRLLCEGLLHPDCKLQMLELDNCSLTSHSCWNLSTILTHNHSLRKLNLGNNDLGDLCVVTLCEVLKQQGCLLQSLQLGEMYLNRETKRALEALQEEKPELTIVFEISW
Sequence of NACHT, LRR and PYD domains-containing protein 3 (Mus musculus) (Q8R4B8 whole entry, the tested form may be a part): as above

SMILES | IC50 [1] [µM] | other results
CCCCc1oc2ccc(S(=O)(=O)NC)cc2c1C(=O)c1ccc(OCCCN(CCCC)CCCC)cc1 | 22.2 | –
CCCCc1oc2ccc(NS(=O)(=O)c3ccc(F)cc3)cc2c1C(=O)c1ccc(OCCCN(CCCC)CCCC)cc1 | 12.7 | –
CCCCc1oc2ccc(NS(=O)(=O)c3ccccc3)cc2c1C(=O)c1ccc(OCCCN(CCCC)CCCC)cc1 | 10.7 | –
CCCCc1oc2ccc(NC(=O)C(C)(C)C)cc2c1C(=O)c1ccc(OCCCN(CCCC)CCCC)cc1 | 9.03 | –
CCCCc1oc2ccc(NS(=O)(=O)N(C)C)cc2c1C(=O)c1ccc(OCCCN(CCCC)CCCC)cc1 | 13.4 | –
CCCCc1oc2ccc(NC(=O)c3ccc(OC)cc3)cc2c1C(=O)c1ccc(OCCCN(CCCC)CCCC)cc1 | > 100 | –
CCCCc1oc2ccc(NS(=O)(=O)CC)cc2c1C(=O)c1ccc(OCCCN(CCCC)CCCC)cc1 | 19 | –
CCCCc1oc2ccc(NC(=O)NC3CCCC3)cc2c1C(=O)c1ccc(OCCCN(CCCC)CCCC)cc1 | 25 | –
CCCCc1oc2ccc(S(=O)(=O)NC(C)C)cc2c1C(=O)c1ccc(OCCCN(CCCC)CCCC)cc1 | 42.5 | –
CCCCc1oc2ccc(NC(=O)Nc3ccc(OC)cc3)cc2c1C(=O)c1ccc(OCCCN(CCCC)CCCC)cc1 | 24.5 | –
CCCCc1oc2ccc(S(N)(=O)=O)cc2c1C(=O)c1ccc(OCCCN(CCCC)CCCC)cc1 | 26.7 | –
CCCCc1oc2ccc(NS(=O)(=O)c3ccc(OC)cc3)cc2c1C(=O)c1ccc(OCCCN(CCCC)CCCC)cc1 | 27.9 | –
CCCCc1oc2ccc(NS(=O)(=O)NC)cc2c1C(=O)c1ccc(OCCCN(CCCC)CCCC)cc1 | 11.4 | –
CCCCc1oc2ccc(NC(=O)Nc3ccc(Cl)cc3)cc2c1C(=O)c1ccc(OCCCN(CCCC)CCCC)cc1 | 16.1 | –
CCCCc1oc2ccc(S(=O)(=O)N(CCC)CCC)cc2c1C(=O)c1ccc(OCCCN(CCCC)CCCC)cc1 | > 100 | –
CCCCc1oc2ccc(NS(=O)(=O)C3CC3)cc2c1C(=O)c1ccc(OCCCN(CCCC)CCCC)cc1 | 45.5 | –
CCCCc1oc2ccc(N)cc2c1C(=O)c1ccc(OCCCN(CCCC)CCCC)cc1 | > 100 | –
CCCCc1oc2ccc(NS(=O)(=O)c3ccc(C(F)(F)F)cc3)cc2c1C(=O)c1ccc(OCCCN(CCCC)CCCC)cc1 | 81.6 | –
CCCCc1oc2ccc(NC(=O)C(C)C)cc2c1C(=O)c1ccc(OCCCN(CCCC)CCCC)cc1 | 3.85 | inhibition [2]: inactive; Activity [3]: inactive; inhibition [4]: inactive; inhibition [5]: Dose-Dependent Effect; inhibition [6]: inactive; inhibition [7]: Dose-Dependent Effect; inhibition [8]: Dose-Dependent Effect; inhibition in vivo at 100 mg/kg [9]: 42%; inhibition in vivo at 100 mg/kg [10]: 22%; inhibition in vivo at 100 mg/kg [11]: 0%; inhibition in vivo at 100 mg/kg [12]: 2%; inhibition in vivo at 100 mg/kg [13]: 18%; Activity [14]: inactive
C=CS(=O)(=O)Nc1ccc2oc(CCCC)c(C(=O)c3ccc(OCCCN(CCCC)CCCC)cc3)c2c1 | 25.3 | –
CC(O)CC(=O)O (stereo not drawn) [3-HYDROXYBUTYRIC ACID, (+/-)-] | – | IC50 [15]: 2000 µM

SMILES | IC50 [1] [µM] | other results
CCCCC(=O)Nc1ccc2oc(CCCC)c(C(=O)c3ccc(OCCCN(CCCC)CCCC)cc3)c2c1 | 5.82 | –
CCCCc1oc2ccccc2c1C(=O)c1ccc(OCCCN(CCCC)CCCC)cc1 | > 100 | –
CCCCc1oc2ccc(NS(=O)(=O)c3ccc(C)cc3)cc2c1C(=O)c1ccc(OCCCN(CCCC)CCCC)cc1 | 25 | –
CCCCc1oc2ccc(NS(=O)(=O)NC(C)C)cc2c1C(=O)c1ccc(OCCCN(CCCC)CCCC)cc1 | 7.65 | –
C=C(CC)C(=O)c1ccc(OCC(=O)O)c(Cl)c1Cl [ETHACRYNIC ACID] | – | IC50 [16]: 3 µM
CCCCc1oc2ccc(NS(C)(=O)=O)cc2c1C(=O)c1ccc(OCCCN(CCCC)CCCC)cc1 [DRONEDARONE] | 6.84 | –
CCCCc1oc2ccc(NC(C)=O)cc2c1C(=O)c1ccc(OCCCN(CCCC)CCCC)cc1 | 6.77 | –
CCCCc1oc2ccc(NC(=O)c3ccccc3)cc2c1C(=O)c1ccc(OCCCN(CCCC)CCCC)cc1 | 13.3 | –
CCCCc1oc2ccc(NC(=O)NC3CCCCC3)cc2c1C(=O)c1ccc(OCCCN(CCCC)CCCC)cc1 | 74.8 | –
CCCCc1oc2ccc(S(=O)(=O)NOC)cc2c1C(=O)c1ccc(OCCCN(CCCC)CCCC)cc1 | 83.8 | –
CCCCc1oc2ccc(NS(=O)(=O)C3CCCCC3)cc2c1C(=O)c1ccc(OCCCN(CCCC)CCCC)cc1 | 25 | –
CCCCc1oc2ccc(NC(=O)Nc3ccc(C#N)cc3)cc2c1C(=O)c1ccc(OCCCN(CCCC)CCCC)cc1 | 18.5 | –
CCCCc1oc2ccc(NS(=O)(=O)c3cccnc3)cc2c1C(=O)c1ccc(OCCCN(CCCC)CCCC)cc1 | 33.4 | –
CCCCc1oc2ccc(NC(=O)NC(C)C)cc2c1C(=O)c1ccc(OCCCN(CCCC)CCCC)cc1 | 13.3 | –
COCCOC(=O)C1=C(C)NC(C)=C(C(=O)OC(C)C)C1c1cccc([N+](=O)[O-])c1 (stereo not given) | – | inhibition [17]: 48%
C=CC(=O)Nc1ccc2oc(CCCC)c(C(=O)c3ccc(OCCCN(CCCC)CCCC)cc3)c2c1 | 26.7 | –
CCCCc1oc2ccc(NC(=O)Nc3ccc(C)cc3)cc2c1C(=O)c1ccc(OCCCN(CCCC)CCCC)cc1 | 71.2 | –
COc1ccc(Cl)cc1C(=O)NCCc1ccc(S(=O)(=O)NC(=O)NC2CCCCC2)cc1 [GLYBURIDE] | – | IC50 [18]: 12 µM
CCCCc1oc2ccc(NC(=O)NCCC)cc2c1C(=O)c1ccc(OCCCN(CCCC)CCCC)cc1 | 19.2 | –
CCCCc1oc2ccc(S(=O)(=O)NCCN(C)C)cc2c1C(=O)c1ccc(OCCCN(CCCC)CCCC)cc1 | > 100 | –
CCCCc1oc2ccc(S(=O)(=O)N(C)C)cc2c1C(=O)c1ccc(OCCCN(CCCC)CCCC)cc1 | 61.1 | –
